Two molecules from ChEMBL document CHEMBL4049408, “Exploration of 2-((Pyridin-4-ylmethyl)amino)nicotinamide Derivatives as Potent Reversal Agents against P-Glycoprotein-Mediated Multidrug Resistance” (J Med Chem, 2017) can be followed below.

One data set relates to K562. The data set is described as follows: Cytotoxicity against human K562 cells after 48 hrs by MTT assay. Format: functional, cell-based. Particulars: K562, 48 h. The method, boiled down: (§1)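 MTT viability in parental K562 and P-gp-overexpressing K562/A02 cells. Compound alone at a concentration series gives the IC50. Mean ± SD of three independent tests.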
For orientation: Formazan colour is commonly taken as a measure of viable cells.

Data set [1] deals with K562/A02. The data set is described as follows: Cytotoxicity against human K562/A02 cells overexpressing P-gp after 48 hrs by MTT assay. Format: functional, cell-based. Particulars: K562/A02, 48 h. In a few lines:
as §1

The target of data set [2] is T1, ATP-dependent translocase ABCB1 (Homo sapiens, UniProt P08183). Nature of the data set: Inhibition of ABCB1 ATPase in human ABCB1 membrane fraction assessed as decrease in ATPase activity at 0.5 uM preincubated with compound followed by addition of MgATP measured after 1 hr by luciferase reporter gene assay relative to control. Format: cell membranes. Background: Reporter assays use an easily measured gene product as a stand-in for the process of interest.

The subject of the next data set is GES1. The data set is described as follows: Cytotoxicity against human GES-1 cells after 48 hrs by MTT assay. Format: cell-based. Particulars: GES1, 48 h. The method, boiled down: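 Survival of GES-1 cells measured across a range of compound concentrations to give the IC50. Mean ± SD of three independent tests.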
Data set [3] has as its target T1, ATP-dependent translocase ABCB1. Nature of the data set: Inhibition of ABCB1 in human K562/A02 cells assessed as potentiation of adriamycin-mediated cytotoxicity by measuring reduction in ADR IC50 at 5 uM preincubated for 24 hrs followed by compound washout for 12 hrs and subsequent addition of adriamycin measured after 48 hrs by MTT assay relative to control. Format: cell-based. In a few lines:
(§2)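 K562/A02 cells incubated with modulator at 5.0 µM, then washed out. Adriamycin IC50 determined at 0, 6, 12 or 24 h after removal, with an unwashed comparison. Reversal fold = IC50 without inhibitor / IC50 with inhibitor. Mean ± SD of three independent tests.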

For data set [4] the target is unchanged. Nature of the data set: Inhibition of ABCB1 in human K562/A02 cells assessed as potentiation of adriamycin-mediated cytotoxicity by measuring reduction in ADR IC50 at 5 uM preincubated for 24 hrs followed by compound washout for 6 hrs and subsequent addition of adriamycin measured after 48 hrs by MTT assay relative to control. Format: cell-based. In a few lines:
as §2

The target is the same in data set [5]. Nature of the data set: Inhibition of ABCB1 in human K562/A02 cells assessed as potentiation of adriamycin-mediated cytotoxicity by measuring reduction in ADR IC50 at 5 uM preincubated for 24 hrs followed by compound washout for 24 hrs and subsequent addition of adriamycin measured after 48 hrs by MTT assay relative to control. Format: cell-based. In a few lines:
as §2

For data set [6] the target is unchanged. The data set is described as follows: Inhibition of ABCB1 in human K562/A02 cells assessed as potentiation of adriamycin-mediated cytotoxicity by measuring reduction in ADR IC50 at 5 uM preincubated for 24 hrs followed by compound washout and subsequent addition of adriamycin measured after 48 hrs by MTT assay relative to control. Format: cell-based. In a few lines:
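K562/A02 cells incubated with modulator at 5.0 µM, then washed out. Reversal fold = IC50 without inhibitor / IC50 with inhibitor. Mean ± SD of three independent tests.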

The subject of data set [7] is K562/A02. Nature of the data set: Potentiation of cyclophosphamide-mediated cytotoxicity against human K562/A02 cells at 5 uM after 48 hrs by MTT assay. Format: functional, cell-based. In a few lines: (§3)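 K562/A02 cells given daunorubicin, paclitaxel, vinblastine (P-gp substrates) or cyclophosphamide (non-substrate), each with modulator at 5.0 µM; cytotoxicity then measured. Mean ± SD of three independent tests.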

Data set [8] deals with T1, ATP-dependent translocase ABCB1. Nature of the data set: Inhibition of ABCB1 in human K562/A02 cells assessed as increase in intracellular adriamycin accumulation at 1 uM after 2.5 hrs by spectrofluorimetric analysis. Format: cell-based. In a few lines:
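Intracellular adriamycin measured by its autofluorescence using spectrofluorometry after 2.5 h accumulation in K562/A02 cells. Modulator tested at concentrations up to 5.0 µM; parental K562 and untreated K562/A02 cells as comparators. Mean ± SD of three experiments.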

The target is the same in data set [9]. Nature of the data set: Inhibition of ABCB1 in human K562/A02 cells assessed as potentiation of vinblastine-mediated cytotoxicity at 5 uM after 48 hrs by MTT assay. Format: cell-based. The method, boiled down: as §3
Data set [10] has the same target. The data set is described as follows: Inhibition of ABCB1 in human K562/A02 cells assessed as potentiation of paclitaxel-mediated cytotoxicity at 5 uM after 48 hrs by MTT assay. Format: cell-based. In a few lines: as §3
Data set [11] concerns K562/A02. The data set is described as follows: Effect on ABCB1 level in human K562/A02 cells at 0.1 to 5 uM after 72 hrs by Western blot analysis. Format: functional, cell-based. The method, boiled down:
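K562/A02 cells exposed to 0.1, 1.0 or 5.0 µmol/L compound for 72 h. ABCB1 detected by western blot; band intensity expressed as a ratio to β-tubulin.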
A general note: A western blot detects proteins with antibodies after separation by electrophoresis.

The nature of data set [12]: Inhibition of CYP3A4 in rat liver microsomes assessed as 6beta-hydroxytestosterone formation at 40 uM using testosterone as substrate by reverse-phase HPLC analysis. Format: ADME.
Data set [13] addresses T1, ATP-dependent translocase ABCB1. Nature of the data set: Inhibition of ABCB1 in human K562/A02 cells assessed as potentiation of daunorubicin-mediated cytotoxicity at 5 uM after 48 hrs by MTT assay. Format: cell-based. The method, boiled down: as §3
In data set [14] the test system is K562/A02. Nature of the data set: Cytotoxicity against human K562/A02 cells assessed as cell survival at 5 uM after 48 hrs by MTT assay relative to control. Format: cell-based. Particulars: k562/a02, 48 h, 5 µM. In a few lines: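 MTT viability assay in P-gp-overexpressing, ADM-resistant K562/A02 cells, alongside parental K562. […] Values are mean ± SD of three independent tests.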

Data set [15] in a line: Selectivity index, ratio of IC50 for human GES-1 cells to EC50 for inhibition of ABCB1 in human K562/A02 cells assessed as potentiation of adriamycin-induced cytotoxicity by measuring compound concentration required for reduction of ADR IC50. The method, boiled down:
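SI = IC50 in GES-1 cells divided by EC50 for reversal of adriamycin resistance in K562/A02 cells.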

The target in data set [16] is T1, ATP-dependent translocase ABCB1. Nature of the data set: Inhibition of ABCB1 in human K562/A02 cells assessed as increase in intracellular Rh123 accumulation at 5 uM up to 90 mins by flow cytometry. Format: cell-based. Particulars: 1.5 h. The method, boiled down: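 K562/A02 cells treated with 5.0 µM modulator; Rh123-associated mean fluorescence intensity read by flow cytometry at 5, 10, 25, 30, 60 and 90 min. Untreated cells as negative control. Mean ± SD of three experiments.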

For data set [17] the target is unchanged. The data set is described as follows: Substrate activity at ABCB1 ATPase in human ABCB1 membrane fraction assessed as increase in ATPase activity at 0.5 uM preincubated with compound followed by addition of MgATP measured after 1 hr by luciferase reporter gene assay relative to control. Format: cell membranes.
Data set [18] has the same target. The data set is described as follows: Substrate activity at ABCB1 ATPase in human ABCB1 membrane fraction assessed as increase in ATPase activity at 5 uM preincubated with compound followed by addition of MgATP measured after 1 hr by luciferase reporter gene assay relative to control. Format: cell membranes.
The target is the same in data set [19]. Nature of the data set: Inhibition of ABCB1 in human K562/A02 cells assessed as potentiation of adriamycin-mediated cytotoxicity by measuring reduction in ADR IC50 at 5 uM after 48 hrs by MTT assay relative to control. Format: cell-based. The method, boiled down: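 K562/A02 cells exposed to a series of adriamycin concentrations with modulator at 5.0 µM; 0.1% DMSO as solvent control. IC50 read by MTT. Reversal fold = IC50 without inhibitor / IC50 with inhibitor. Mean ± SD of three independent tests.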

Activity calls are given as the source filed them. The calls are words filed in the database; no cut-off is given here.

T1 sequence (P08183 whole entry): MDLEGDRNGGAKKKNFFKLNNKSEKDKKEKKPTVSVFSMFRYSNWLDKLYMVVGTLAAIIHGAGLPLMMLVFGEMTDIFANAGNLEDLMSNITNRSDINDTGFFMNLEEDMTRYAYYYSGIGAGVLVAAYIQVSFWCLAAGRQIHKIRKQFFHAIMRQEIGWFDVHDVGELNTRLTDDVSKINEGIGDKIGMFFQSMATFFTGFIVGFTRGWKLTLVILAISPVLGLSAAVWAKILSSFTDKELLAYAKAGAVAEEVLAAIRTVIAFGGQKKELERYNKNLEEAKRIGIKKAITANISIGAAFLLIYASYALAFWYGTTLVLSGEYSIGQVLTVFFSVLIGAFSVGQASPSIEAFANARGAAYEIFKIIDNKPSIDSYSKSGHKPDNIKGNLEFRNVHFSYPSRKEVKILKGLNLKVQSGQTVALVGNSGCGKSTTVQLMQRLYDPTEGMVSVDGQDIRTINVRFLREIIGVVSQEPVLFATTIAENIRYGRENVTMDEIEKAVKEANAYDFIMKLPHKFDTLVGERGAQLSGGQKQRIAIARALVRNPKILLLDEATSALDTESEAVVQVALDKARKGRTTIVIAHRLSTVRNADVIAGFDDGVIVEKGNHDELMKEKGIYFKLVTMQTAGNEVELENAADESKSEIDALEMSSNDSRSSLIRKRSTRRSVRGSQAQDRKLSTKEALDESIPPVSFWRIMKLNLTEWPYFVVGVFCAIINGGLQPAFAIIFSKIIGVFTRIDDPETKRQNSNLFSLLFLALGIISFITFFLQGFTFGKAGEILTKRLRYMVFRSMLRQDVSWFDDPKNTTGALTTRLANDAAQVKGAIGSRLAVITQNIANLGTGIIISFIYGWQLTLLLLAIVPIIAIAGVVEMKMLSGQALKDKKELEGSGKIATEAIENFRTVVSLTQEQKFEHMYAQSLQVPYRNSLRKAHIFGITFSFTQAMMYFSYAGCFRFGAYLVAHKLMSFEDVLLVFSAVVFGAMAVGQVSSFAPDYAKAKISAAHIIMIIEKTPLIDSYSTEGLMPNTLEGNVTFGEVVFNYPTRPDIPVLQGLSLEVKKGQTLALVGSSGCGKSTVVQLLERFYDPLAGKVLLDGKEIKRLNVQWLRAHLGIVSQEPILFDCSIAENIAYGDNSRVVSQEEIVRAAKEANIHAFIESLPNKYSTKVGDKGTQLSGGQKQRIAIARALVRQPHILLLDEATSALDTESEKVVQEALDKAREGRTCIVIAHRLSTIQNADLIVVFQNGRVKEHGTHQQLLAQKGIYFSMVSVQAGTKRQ

On to `COc1cc2c(cc1OC)CN(CCc1ccc(NC(=O)c3cccnc3NCc3ccncc3)cc1)CC2`, for which the 50% inhibitory concentration (IC50) (as a rule, the concentration that inhibits the measured activity by half) in the data set on K562 is 55.4 µM; in the data set with K562/A02 [1] it was 74.9 µM; in the data set on GES1, > 100 µM. For the same molecule, the “inhibition (INH)” value is given as “Active” in data set [2]; “Active” in data set [8]; “Active” in data set [9]; “Active” in [10]; “Not Active” in [12]; “Active” in [13]. The “inhibition (INH)” value in data set [16] is recorded as “Active”. For the same molecule, the “fold change (FC)” value in [3] is 14.54; in data set [4], 20.03; in [5], 7.84; in data set [6], 27.98. The outcome in the data set with K562/A02 [7] and in the data set on K562/A02 [11] was inactive. The Activity result with K562/A02 [14] is “Non-Toxic”. Moreover, the “Ratio IC50/EC50” value in data set [15] is reported as >836.1.

As for `N#CC1(c2ccc(NC(=O)c3cccnc3NCc3ccncc3)cc2)CCCC1` [RIVOCERANIB], the IC50 in the data set with K562 lay in the range of 14.9 to 15.9 µM; in the data set with K562/A02 [1], 19.8 to 20.8 µM. Further, the “fold change (FC)” value in data set [17] was 1.41; in data set [3], 3.97; in data set [4], 6.12; in data set [5], 2.46; in [6], 7.35; in data set [18], 2.68. For the same molecule, in data set [19], the fold change (FC) fell in the range of 8.63 to 8.71. Besides, the “inhibition (INH)” value in data set [8] and in data set [16] was “Active” throughout.
